Assay outcomes from PubChem BioAssay.
Most compounds without a hit are left out; they make up all but 4.6% or so of the library.
TAAR1 ag: agonists of human TAAR1. CHO RD-HGA16 TAAR1, Fluo-8 calcium fluorescence; vehicle wells 0%, saturating PEA agonist 100%. 0.99% of 360,000 active. AID 624467. activation, % at 3 µM. Q96RJ0;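 active = activation above the mean activation of all test compounds in the run plus 3 SD, cut at about 38% in these data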
Target sequence (Q96RJ0 whole entry, looked up): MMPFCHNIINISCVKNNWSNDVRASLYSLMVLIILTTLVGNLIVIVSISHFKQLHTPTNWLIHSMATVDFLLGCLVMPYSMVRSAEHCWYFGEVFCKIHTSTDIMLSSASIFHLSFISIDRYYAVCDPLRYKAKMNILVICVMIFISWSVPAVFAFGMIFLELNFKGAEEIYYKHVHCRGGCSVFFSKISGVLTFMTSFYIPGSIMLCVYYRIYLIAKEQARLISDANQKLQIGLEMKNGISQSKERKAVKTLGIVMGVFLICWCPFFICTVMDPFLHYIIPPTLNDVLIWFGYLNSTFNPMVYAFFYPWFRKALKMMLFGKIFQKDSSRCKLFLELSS
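Assay system – CHO-derived RD-HGA16 cells with stable Gα16 and human TAAR1 · Compound dosing – one-point dosing at 3 µM (nominal) · Incubation – 17-24 h seeding, 75 min 37 °C dye, 30 min RT · Measured by – kinetic Fluo-8 calcium fluorescence · Control set – DMSO vehicle as 0%, PEA at EC100 as 100% · Repeats – single well for each compound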
OX1R antag-1: antagonists of human orexin 1 receptor (OX1R) | O43613 | OX1R-expressing cells, FRET antagonist read-out | inhibition, % at 6.6 µM | 1.8% of 330,000 active | AID 485270; in the data active = inhibition mostly above about 38%, no sharp cut-off; inactive = mostly below about 40%
OX1R antag-2: blocks the human orexin 1 receptor; inhibition, % at 5 µM; AID 434989; O43613; 0.43% of 330,000 active; CHO/OX1R cells, Fluo-8 calcium fluorescence, orexin A;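 active = inhibition above its plate's threshold, mean inhibition of all tested compounds on the plate plus 3 SD, cut at about 37% in these data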
TAAR1 antagonist: human TAAR1 antagonism; 1.5% of 360,000 active; Q96RJ0; inhibition, % at 3 µM; CHO RD-HGA16 TAAR1, Fluo-8 calcium fluorescence, antagonist;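 active = inhibition above a per-plate cutoff, the mean inhibition of test compounds on that plate plus 3 SD, cut at about 49% in these data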
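Material: RD-HGA16 CHO cells with stable hTAAR1 and Gα16; Dosing: single nominal final test compound concentration of 3 µM; Schedule: seeding 17-24 h prior, 75-min 37 °C, 30-min RT dye loading; Detection: kinetic Fluo-8 calcium fluorescence measurement; Measure: % inhibition from peak post-agonist over basal fluorescence ratio; Benchmarks: vehicle and agonist controls.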
GPR7 antagonist: antagonists of human GPR7 (neuropeptides B/W receptor 1). GPR7-expressing cells, fluorescence antagonist assay. inhibition, % at 4.4 µM. P48145. 1.1% of 290,000 active; in the data active = inhibition above about 16%, passing the limit was not always enough;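 also: cells stimulated with the agonist NPW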
Target sequence (P48145 whole entry, looked up): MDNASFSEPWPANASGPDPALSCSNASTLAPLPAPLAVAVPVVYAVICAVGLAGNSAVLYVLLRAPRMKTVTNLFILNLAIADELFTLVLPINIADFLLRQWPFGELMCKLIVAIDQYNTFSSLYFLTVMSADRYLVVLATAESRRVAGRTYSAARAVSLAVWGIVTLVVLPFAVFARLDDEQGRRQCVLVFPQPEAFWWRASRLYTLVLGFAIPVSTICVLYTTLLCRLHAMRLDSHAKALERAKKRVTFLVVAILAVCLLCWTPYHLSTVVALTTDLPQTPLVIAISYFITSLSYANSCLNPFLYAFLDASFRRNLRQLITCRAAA
CHO parental Ca: counter-screen for OX1R antagonists: effect in parental CHO cells; 0.63% of 330,000 active; inhibition, % at 5.6 µM; parental CHO-K1, ATP-induced calcium, Fluo-8 fluorescence; AID 463079;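 active = inhibition above that plate's mean sample inhibition plus 3 SD, cut at about 26% in these data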
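Assay system – parental CHO cells · Reagent – ATP stimulus · Detection – intracellular calcium via Fluo-8 no-wash fluorescent dye · Evaluation – percent inhibition of ATP-evoked calcium rise, normalized to controls · Controls – ATP wells versus no-ATP DMSO wells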
GPR7 antag conf: confirmation of human GPR7 antagonists | 52% of 2,400 active | inhibition, % at 4.4 µM | shares compounds with GPR7 antagonist | GPR7-expressing cells, calcium fluorescence antagonist mode; in the data active = inhibition above about 24%;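 also: stimulated with the GPR7 agonist NPW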
MCHR1 antag: MCHR1 (human) antagonism in GPR7 counter-screen. inhibition, % at 4.4 µM. MCHR1-expressing cells, fluorescence antagonist assay. 62% of 2,400 active. shares compounds with GPR7 antagonist; in the data active = inhibition above about 22%
Hits are given with their value.

Screening CC(C)c1ccc(NC(=O)CSc2nc(=O)[nH]c3c2CCCC3)cc1 returned TAAR1 ag inactive, OX1R antag-1 inactive, OX1R antag-2 inactive, TAAR1 antagonist inactive and CHO parental Ca inactive.
For CCOC(=O)C(NCc1ccc2c(c1)OCO2)(NC(=O)CC)C(F)(F)F (configuration not stated) the results were TAAR1 ag inactive, OX1R antag-1 inactive, OX1R antag-2 inactive, TAAR1 antagonist inactive, GPR7 antagonist inactive and CHO parental Ca inactive.
For COc1ccccc1NC(=O)Cc1csc(NC(=O)c2ccccc2)n1 the results were TAAR1 ag inactive, OX1R antag-1 inactive, OX1R antag-2 inactive, TAAR1 antagonist inactive, GPR7 antagonist inactive and CHO parental Ca inactive.
COc1ccccc1C(=O)NC(=S)Nc1ccc(S(=O)(=O)N2CCN(C)CC2)cc1 was read as TAAR1 ag inactive, OX1R antag-1 inactive, OX1R antag-2 inactive, TAAR1 antagonist inactive, GPR7 antagonist inactive and CHO parental Ca inactive.
COCCn1c(SCc2cccnc2)nnc1-c1c[nH]c2ccccc12 was read as TAAR1 ag inactive, OX1R antag-1 inactive, OX1R antag-2 inactive, TAAR1 antagonist inactive, GPR7 antagonist inactive and CHO parental Ca inactive.
Screening COc1ccnc(Oc2ccc(F)cc2)c1C(=O)N/C=N/OCc1ccc(F)cc1 returned TAAR1 ag 48.9, OX1R antag-1 inactive, OX1R antag-2 inactive, TAAR1 antagonist inactive, CHO parental Ca inactive and MCHR1 antag inactive.
COc1ccc(N2CCN(c3oc(Cc4ccccc4)nc3C#N)CC2)cc1 was read as TAAR1 ag inactive, OX1R antag-1 inactive, OX1R antag-2 inactive, TAAR1 antagonist inactive, GPR7 antagonist inactive and CHO parental Ca inactive.
`CCC(C)Oc1ccc(C(=O)Nc2ccc(CN3CCOCC3)cc2)cc1` (configuration not stated) gave TAAR1 ag inactive, TAAR1 antagonist inactive and GPR7 antagonist inactive.
`N#Cc1nc(COc2ccc(Cl)cc2)oc1N1CCN(Cc2ccccc2)CC1` gave TAAR1 ag inactive, OX1R antag-1 inactive, OX1R antag-2 inactive, TAAR1 antagonist inactive, GPR7 antagonist 48.5, CHO parental Ca inactive, GPR7 antag conf 49.5 and MCHR1 antag 47.0.
Screening Cc1ccc(N(CC(=O)Nc2ccccc2C(=O)NCc2ccco2)S(=O)(=O)c2ccccc2)cc1C returned TAAR1 ag inactive, OX1R antag-1 inactive, OX1R antag-2 inactive, TAAR1 antagonist inactive, GPR7 antagonist inactive and CHO parental Ca inactive.
Screening COc1cc2c(cc1NC(=O)CN1C(=O)NC3(CCc4ccccc43)C1=O)oc1ccccc12 (configuration not stated) returned TAAR1 ag inactive, OX1R antag-1 inactive, OX1R antag-2 inactive, TAAR1 antagonist 50, GPR7 antagonist 33, CHO parental Ca inactive, GPR7 antag conf 59 and MCHR1 antag 57.
N#Cc1nc(COc2ccc(-c3ccccc3)cc2)oc1NCCCN1CCOCC1 was read as TAAR1 ag inactive, OX1R antag-1 inactive, OX1R antag-2 inactive, TAAR1 antagonist inactive, GPR7 antagonist 23.8, CHO parental Ca inactive, GPR7 antag conf 41.0 and MCHR1 antag 56.1.
`CC(C)CN(C(=O)COC(=O)C12CC3CC(CC(Cl)(C3)C1)C2)c1c(N)n(Cc2ccccc2)c(=O)[nH]c1=O` gave TAAR1 ag inactive, OX1R antag-1 inactive, OX1R antag-2 inactive, TAAR1 antagonist inactive and CHO parental Ca inactive.
For COc1ccc(N2CCN(c3oc(COc4ccccc4)nc3C#N)CC2)cc1 the results were TAAR1 ag inactive, OX1R antag-1 inactive, OX1R antag-2 inactive, TAAR1 antagonist inactive, GPR7 antagonist 43.6, CHO parental Ca inactive, GPR7 antag conf 48.6 and MCHR1 antag 46.1.
`O=C(O)c1ccc(Nc2ccc(F)c(F)c2)c([N+](=O)[O-])c1` gave TAAR1 ag inactive, OX1R antag-1 inactive, OX1R antag-2 inactive, TAAR1 antagonist inactive, GPR7 antagonist 35.6, CHO parental Ca inactive, GPR7 antag conf inactive and MCHR1 antag inactive.
COC(=O)c1ccc(NC(=O)c2cccc(N3C(=O)CCC3=O)c2)cc1 was read as TAAR1 ag inactive and TAAR1 antagonist inactive.
Cc1cc(OCC(=O)O)c2ccccc2n1 was read as TAAR1 ag inactive, OX1R antag-1 inactive, OX1R antag-2 inactive, TAAR1 antagonist inactive, GPR7 antagonist inactive and CHO parental Ca inactive.
Screening O=C(CNC(=O)c1ccc(Br)o1)NNC(=O)c1n[nH]c(=O)c2ccccc12 returned TAAR1 ag inactive, OX1R antag-1 inactive, OX1R antag-2 inactive, TAAR1 antagonist inactive and CHO parental Ca inactive.
`CN(C)c1cccc(C(=O)NCc2ccc3c(c2)OCO3)c1` gave TAAR1 ag inactive, OX1R antag-1 inactive, OX1R antag-2 inactive, TAAR1 antagonist inactive, GPR7 antagonist 36.2, CHO parental Ca inactive, GPR7 antag conf inactive and MCHR1 antag inactive.
`CCC(C)(C(=O)NC1CCCC1)N(Cc1cccs1)C(=O)c1ccc2c(c1)OCO2` (configuration not stated) gave TAAR1 ag inactive, OX1R antag-1 inactive, OX1R antag-2 inactive, TAAR1 antagonist inactive, GPR7 antagonist 29.1, CHO parental Ca inactive, GPR7 antag conf 29.1 and MCHR1 antag 24.6.
Screening CCOc1ccccc1N1CCN(C(=O)/C=C/c2cccc([N+](=O)[O-])c2)CC1 returned TAAR1 ag inactive, OX1R antag-1 inactive, OX1R antag-2 inactive, TAAR1 antagonist inactive, GPR7 antagonist 21, CHO parental Ca inactive, GPR7 antag conf 32 and MCHR1 antag 41.
CN(C(=O)COC(=O)c1c2c(nc3ccccc13)/C(=C/c1cccc([N+](=O)[O-])c1)CCC2)C1CCS(=O)(=O)C1 (configuration not stated) was read as TAAR1 ag inactive, OX1R antag-1 inactive, OX1R antag-2 inactive, TAAR1 antagonist inactive, GPR7 antagonist inactive and CHO parental Ca inactive.
`O=C(NCCc1c[nH]c2ccccc12)c1ccc([N+](=O)[O-])cc1` gave TAAR1 ag inactive, OX1R antag-1 inactive, OX1R antag-2 inactive, TAAR1 antagonist inactive, GPR7 antagonist 31, CHO parental Ca inactive, GPR7 antag conf 30 and MCHR1 antag 26.
For CCOC(=O)c1c(NC(=O)c2cccnc2)sc(C(C)=O)c1C the results were TAAR1 ag inactive, OX1R antag-1 inactive, OX1R antag-2 inactive, TAAR1 antagonist inactive, GPR7 antagonist 23.0, CHO parental Ca inactive, GPR7 antag conf inactive and MCHR1 antag inactive.
